Reference: article PMC7007330 (Molecular microbiology, 2019)
Entries after “also recorded” stand apart in the source; their conditions may differ. Where two headings read alike, the source gives them in different places.

Key:
RsbU45–313 [1] = target: T1, RsbU45–313 (Chlamydia trachomatis, UniProt A0A0H3MDU0); assay: Differential scanning fluorimetry; assay type: binding
WT RsbU45–313 = WT RsbU45–313 (Chlamydia trachomatis, UniProt A0A0H3MDU0); assay type: binding; settings: for SPR dose-dependent binding curves: Figure S3; for binding in initial SPR screening: ligands at 100 μM and 1 mM
RsbU45–313 [2] = target: T1, RsbU45–313; assay: biochemical; assay type: binding
[3] = tested on: RsbU* mutant strain of C. trachomatis L2; assay: Growth curves with chemical inhibitors; assay type: cell-based, Chlamydia trachomatis; settings: L929 cells; HQNO 1 μM added at infection
[4] = tested on: wild-type Chlamydia trachomatis L2; assay: Growth curves with chemical inhibitors; assay type: cell-based; settings: L929 cells; HQNO 1 μM, BKA 0.25 μM added at infection; 0-72 hpi
[5] = tested on: wild-type C. trachomatis L2; assay: Progeny assay; assay type: cell-based, Chlamydia trachomatis; settings: L929 cells; BKA 0.25 μM, HQNO 1 μM; 36 hpi then passaged
In short: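 L929 cells were infected with C. trachomatis L2 wild-type or RsbU* strains, with BKA (0.25 μM) and HQNO (1 μM) added at infection where indicated. At 36 hpi, wells were either fixed and stained with MicroTrack reagent, or water-lysed and passaged onto fresh host monolayers, then fixed and stained 36 h later. IFUs were counted, and fold change was taken as post-passage IFUs relative to first-36 h IFUs.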

[6] = tested on: sodium-dependent NADH dehydrogenase; settings: low concentrations (1 μM); cited from earlier work
[7] = tested on: wild-type C. trachomatis L2; assay: Immunofluorescence microscopy of infected L929 cells, wild-type; assay type: cell-based, Chlamydia trachomatis
In short: (§1)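 L929 monolayers were grown to confluency on slides and infected with wild-type C. trachomatis L2 or RsbU* mutant. HQNO or BKA was added immediately after infection where indicated. At 24 and 72 hpi, cells were fixed in 100% methanol (10 min, RT), washed with HBSS then PBS, and stained with MicroTrack reagent (1:40 in PBS, 1 h 50 min, RT). Nuclei were stained with DAPI (10 min, RT, dark) and samples mounted in antifade. Imaging was by spinning-disk confocal at 150X, 7 Z-stacks, maximum projection.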

RsbU* mutant = assay: Immunofluorescence microscopy of infected L929 cells, RsbU* mutant; assay type: cell-based, Chlamydia trachomatis; settings: 24 and 72 hours
In short: as §1

RsbU45–313 K140A/R134A = target: T2, RsbU45–313 K140A/R134A (Chlamydia trachomatis, UniProt A0A0H3MDU0, K140A/R134A); assay: Surface plasmon resonance, K140A/R134A variant; assay type: binding; settings: read-out: KD (estimated, steady state affinity), SPR, PBS
T2 sequence (A0A0H3MDU0 45-313 R134A/K140A): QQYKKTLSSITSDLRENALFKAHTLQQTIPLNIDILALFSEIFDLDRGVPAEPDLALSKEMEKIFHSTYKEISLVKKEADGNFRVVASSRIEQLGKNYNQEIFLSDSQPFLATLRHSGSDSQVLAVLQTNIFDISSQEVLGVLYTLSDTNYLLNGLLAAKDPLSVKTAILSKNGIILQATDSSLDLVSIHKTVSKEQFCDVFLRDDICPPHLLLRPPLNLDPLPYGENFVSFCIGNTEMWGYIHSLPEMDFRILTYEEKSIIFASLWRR

RsbU45–313 R134A = target: T3, RsbU45–313 R134A (Chlamydia trachomatis, UniProt A0A0H3MDU0, R134A); assay: Surface plasmon resonance, R134A variant; assay type: binding; settings: read-out: KD (estimated, steady state affinity), SPR, PBS
T3 sequence (A0A0H3MDU0 45-313 R134A): T2 sequence (A0A0H3MDU0 45-313 R134A/K140A)

RsbU45–313 K140A = target: T4, RsbU45–313 K140A (Chlamydia trachomatis, UniProt A0A0H3MDU0, K140A); assay: Surface plasmon resonance, K140A variant; assay type: binding; settings: read-out: KD (estimated, steady state affinity), SPR, PBS
T4 sequence (A0A0H3MDU0 45-313 K140A): T2 sequence (A0A0H3MDU0 45-313 R134A/K140A)

RsbU45–313 Q137A = target: T5, RsbU45–313 Q137A (Chlamydia trachomatis, UniProt A0A0H3MDU0, Q137A); assay: Surface plasmon resonance, Q137A variant; assay type: binding; settings: read-out: KD (estimated, steady state affinity), SPR, PBS
T5 sequence (A0A0H3MDU0 45-313 Q137A): T2 sequence (A0A0H3MDU0 45-313 R134A/K140A)

ATP translocases = settings: cited from earlier work
[8] = 5 mM and 10 mM ligand, 10 μM RsbU45–313

Compound: O=C(O)CC(=O)C(=O)O [oxaloacetate]
- DSF temperature shift (RsbU45–313 [1]; highest ligand concentration tested, only in one of two biological replicates): significant positive temperature shift
- SPR dose-dependent binding curves (WT RsbU45–313): show dose-dependent binding
- binding in initial SPR screening (WT RsbU45–313): binding was only observed
- Kd (RsbU45–313 [2]): 55.5 µM

Compound: CCCCCCCc1cc(O)c2ccccc2[n+]1[O-] [HQNO, 2-heptyl-4-hydrosyquinoline N-oxide]
- growth of RsbU* mutant (secY vs rpp30 genome copies) [3]: does not have an additive effect on the growth defect
- growth of wild-type Chlamydia (secY vs rpp30 genome copies) [4]: not statistically different from the RsbU* mutant growth at any time point; also recorded: marked reduction in growth
- progeny production (IFUs) [5]: decrease in the number of IFUs produced compared to the initial infection
- inhibition of sodium-dependent NADH dehydrogenase [6]: selectively inhibit
- inclusion morphology by confocal microscopy ([7]; 24 hours post-infection): formed smaller inclusions and appear to contain fewer EBs
- inclusion morphology by confocal microscopy ([7]; 72 hours post-infection): inclusions that were grossly under-full
- levels of RsbU* Chlamydia or their dispersion within the host cell (RsbU* mutant): appeared to have no effect

Compound: O=C(O)CCC(=O)C(=O)O [alpha-ketoglutarate]
- DSF temperature shift (RsbU45–313 [1]; [8]): Significant stabilizing temperature shifts
- Kd (RsbU45–313 K140A/R134A): 558 µM
- SPR dose-dependent binding curves (WT RsbU45–313): show dose-dependent binding
- binding in initial SPR screening (WT RsbU45–313): binding was only observed
- Kd (WT RsbU45–313; read-out: KD (estimated, steady state affinity), SPR, WT RsbU45–313, PBS): 419 µM
- Kd (RsbU45–313 R134A): 526 µM
- Kd (RsbU45–313 K140A): 597 µM
- Kd (RsbU45–313 [2]; read-out: KD (ITC), single trial, 30 μM protein, PBS, data not shown): 25.8 µM
- Kd (RsbU45–313 Q137A): 548 µM

Compound: O=C(O)CCC(=O)O [succinate]
- SPR dose-dependent binding curves (WT RsbU45–313): do not appear to be binding

Compound: CO[C@H](C/C=C\C=C\CC/C=C/C[C@H](C)/C=C/C(=C\C(=O)O)CC(=O)O)/C(C)=C\C=C(/C)C(=O)O [BKA, bongkrekic acid]
- growth of wild-type Chlamydia (secY vs rpp30 genome copies) [4]: decrease in the growth of wild-type Chlamydia
- progeny production (IFUs) [5]: decrease in IFUs produced
- inhibition of ATP translocases (ATP translocases): inhibit ATP translocases
- morphology by confocal microscopy ([7]; 24 and 72 hours): No obvious morphological abnormalities
- levels of RsbU* Chlamydia or their dispersion within the host cell (RsbU* mutant): appeared to have no effect

Compound: O=C(O)CC(=O)O [malonate]
- SPR dose-dependent binding curves (WT RsbU45–313): do not appear to be binding

Compound: O=C(O)CC(O)C(=O)O (stereo not shown) [malate]
- DSF temperature shift (RsbU45–313 [1]; [8]): Significant stabilizing temperature shifts
- SPR dose-dependent binding curves (WT RsbU45–313): show dose-dependent binding
- binding in initial SPR screening (WT RsbU45–313): binding was only observed
- Kd (RsbU45–313 [2]): 22 µM
